The values below come from ChEMBL document CHEMBL4219031, “Identification and Characterization of Von Hippel-Lindau-Recruiting Proteolysis Targeting Chimeras (PROTACs) of TANK-Binding Kinase 1” (J Med Chem, 2018).

The target in assay [1] is T1, von Hippel-Lindau disease tumor suppressor/Serine/threonine-protein kinase TBK1 (Homo sapiens, UniProt Q9UHD2+P40337). Description: Induction of VHL-mediated TBK1 degradation in human Panc02.13 cells after 16 hrs by Western blot method. The assay is classed as cell-based. An outline of the steps: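 For phospho-IRF3 read-out, TLR3 agonist Poly I:C added for the final 3 h. Cells lysed in RIPA buffer with protease/phosphatase inhibitors, lysates clarified at 16,000g, run on SDS-PAGE and immunoblotted for TBK1, pIRF3 and GAPDH.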
In general terms: A western blot detects proteins with antibodies after separation by electrophoresis.
Target sequence in this assay (P40337 whole entry, one chain of several): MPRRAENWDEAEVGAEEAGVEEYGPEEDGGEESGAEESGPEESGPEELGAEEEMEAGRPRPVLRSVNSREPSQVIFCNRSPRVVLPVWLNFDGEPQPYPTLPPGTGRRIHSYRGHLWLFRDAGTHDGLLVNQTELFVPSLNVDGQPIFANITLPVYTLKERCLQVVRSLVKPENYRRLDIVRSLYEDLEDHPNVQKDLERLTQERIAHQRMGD

Assay [2] has as its target von Hippel-Lindau disease tumor suppressor/Elongin-C/Elongin-B/HIF1A (Homo sapiens, UniProt P40337+Q15369+Q15370+Q16665). The experiment in a line: Inhibition of His-tagged VHL/elongin B/elongin C (unknown origin) interaction with HIF1alpha preincubated for 10 mins followed by fluorescin labelled HIF1alpha peptide addition measured after 2 hrs by fluorescence polarization assay. The format is protein-complex assay. An outline of the steps:
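VHL coexpressed and copurified with Elongin B and C (VCB). Compound preincubated 10 min with VHL in 50 mM Tris pH 7.5, 200 mM NaCl, 2 mM DTT, 1% DMSO. Polarization converted to percent binding against control wells; IC50 from four-parameter fit.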
On the technique in general: Fluorescence polarisation rises when a labelled molecule tumbles more slowly, as on binding a larger partner.

The target of assay [3] is T1, von Hippel-Lindau disease tumor suppressor/Serine/threonine-protein kinase TBK1. The experiment in a line: Induction of VHL-mediated TBK1 degradation in human Panc02.13 cells after 16 hrs by Western blot method relative to control. The assay is classed as cell-based. An outline of the steps:
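Panc02.13 cells grown in RPMI-1640 with 15% FBS and 10 units/mL human recombinant insulin, exposed to compound for 16 h. For phospho-IRF3 read-out, TLR3 agonist Poly I:C added for the final 3 h. Cells lysed in RIPA buffer with protease/phosphatase inhibitors, lysates clarified at 16,000g, run on SDS-PAGE and immunoblotted for TBK1, pIRF3 and GAPDH.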
Target sequence in this assay (P40337 whole entry, looked up, one chain of several): as the sequence (P40337 whole entry, one chain of several) above

Assay [4] addresses T2, Serine/threonine-protein kinase TBK1 (Homo sapiens, UniProt Q9UHD2).
T2 sequence (Q9UHD2 whole entry): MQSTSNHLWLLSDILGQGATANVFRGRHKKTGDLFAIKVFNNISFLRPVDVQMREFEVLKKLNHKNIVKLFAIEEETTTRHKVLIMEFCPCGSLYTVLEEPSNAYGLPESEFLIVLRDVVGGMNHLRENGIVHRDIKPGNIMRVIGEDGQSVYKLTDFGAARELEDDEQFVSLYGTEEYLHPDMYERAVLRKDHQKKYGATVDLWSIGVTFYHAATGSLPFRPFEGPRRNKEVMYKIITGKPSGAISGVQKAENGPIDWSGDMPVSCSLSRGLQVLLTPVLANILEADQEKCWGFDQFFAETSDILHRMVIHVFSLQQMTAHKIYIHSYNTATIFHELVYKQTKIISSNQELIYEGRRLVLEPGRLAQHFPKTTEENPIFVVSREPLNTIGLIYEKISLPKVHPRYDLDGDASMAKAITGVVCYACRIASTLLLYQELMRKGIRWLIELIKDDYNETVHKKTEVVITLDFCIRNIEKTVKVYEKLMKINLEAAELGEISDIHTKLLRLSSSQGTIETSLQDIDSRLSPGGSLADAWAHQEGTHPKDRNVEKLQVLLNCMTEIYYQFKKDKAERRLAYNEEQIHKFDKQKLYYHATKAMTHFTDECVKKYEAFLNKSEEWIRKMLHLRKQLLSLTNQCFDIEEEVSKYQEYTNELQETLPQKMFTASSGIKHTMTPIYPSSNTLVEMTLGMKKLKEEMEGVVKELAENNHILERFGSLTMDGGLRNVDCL
The experiment in a line: Binding affinity to human full length wild-type TBK1 expressed in mammalian expression system.

For orientation: DC50 means the concentration giving 50% degradation. Low values mean a more potent degrader, high ones a less potent degrader. By IC50 is commonly meant the concentration that gives 50% inhibition. The term Emax denotes the size of the effect at its maximum, as opposed to the concentration needed. What is called Kd is the equilibrium constant for the complex coming apart.

Sequence of von Hippel-Lindau disease tumor suppressor/Elongin-C/Elongin-B/HIF1A (P40337 whole entry, looked up): as the sequence (P40337 whole entry, one chain of several) above
Sequence of von Hippel-Lindau disease tumor suppressor/Elongin-C/Elongin-B/HIF1A (Q15369 whole entry, looked up): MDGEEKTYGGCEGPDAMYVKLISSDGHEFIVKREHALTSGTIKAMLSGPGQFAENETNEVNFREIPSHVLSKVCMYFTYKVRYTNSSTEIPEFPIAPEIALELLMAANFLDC
Sequence of von Hippel-Lindau disease tumor suppressor/Elongin-C/Elongin-B/HIF1A (Q15370 whole entry, looked up): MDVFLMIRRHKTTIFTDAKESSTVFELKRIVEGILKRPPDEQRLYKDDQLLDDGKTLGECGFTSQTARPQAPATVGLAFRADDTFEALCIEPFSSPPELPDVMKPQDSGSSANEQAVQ
Sequence of von Hippel-Lindau disease tumor suppressor/Elongin-C/Elongin-B/HIF1A (Q16665 whole entry, looked up): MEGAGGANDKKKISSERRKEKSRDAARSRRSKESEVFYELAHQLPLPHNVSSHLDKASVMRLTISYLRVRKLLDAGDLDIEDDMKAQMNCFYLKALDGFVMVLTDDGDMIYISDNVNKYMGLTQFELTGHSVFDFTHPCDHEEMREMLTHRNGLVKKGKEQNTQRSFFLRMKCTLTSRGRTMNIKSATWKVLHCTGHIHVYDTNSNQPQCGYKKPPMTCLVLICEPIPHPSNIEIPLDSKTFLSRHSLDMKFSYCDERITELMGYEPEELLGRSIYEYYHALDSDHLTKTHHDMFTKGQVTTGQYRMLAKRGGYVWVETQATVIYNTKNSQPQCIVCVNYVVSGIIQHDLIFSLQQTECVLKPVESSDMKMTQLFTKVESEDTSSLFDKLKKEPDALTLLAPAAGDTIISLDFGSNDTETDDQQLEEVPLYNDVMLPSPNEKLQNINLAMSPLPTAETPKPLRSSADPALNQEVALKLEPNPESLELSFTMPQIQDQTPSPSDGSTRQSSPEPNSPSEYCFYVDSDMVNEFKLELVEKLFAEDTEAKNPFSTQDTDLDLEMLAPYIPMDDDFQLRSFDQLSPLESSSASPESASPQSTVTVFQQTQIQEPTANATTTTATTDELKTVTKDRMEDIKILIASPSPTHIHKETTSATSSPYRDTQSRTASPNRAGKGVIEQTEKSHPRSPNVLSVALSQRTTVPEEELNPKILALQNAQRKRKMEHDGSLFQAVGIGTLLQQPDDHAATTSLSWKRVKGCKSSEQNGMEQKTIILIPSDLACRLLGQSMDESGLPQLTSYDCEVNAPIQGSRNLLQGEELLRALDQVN

In assay [1], `CC[C@H](NC(=O)COCCCOCCCCOCCCOc1ccc(Nc2ncc(Br)c(NCCCN(C)C(=O)C3CCC3)n2)cc1)C(=O)N1C[C@H](O)C[C@H]1C(=O)NCc1ccc(-c2scnc2C)cc1` gave a DC50 of 864 nM. The compound also had an IC50 in assay [2] of 9900 nM. In assay [3], the Emax is 71%.
`Cc1ncsc1-c1ccc(CNC(=O)[C@@H]2C[C@@H](O)CN2C(=O)[C@@H](NC(=O)CCCCCOCCOc2ccc(Nc3ncc(Br)c(NCCCN(C)C(=O)C4CCC4)n3)cc2)C(C)(C)C)cc1` had a DC50 in assay [1] above 1000 nM.
`Cc1ncsc1-c1ccc(CNC(=O)[C@@H]2C[C@@H](O)CN2C(=O)[C@@H](NC(=O)COCCCOCCCCCOc2ccc(Nc3ncc(Br)c(NCCCN(C)C(=O)C4CCC4)n3)cc2)C(C)(C)C)cc1` gave a DC50 in assay [1] of 88 nM. The same compound gave an Emax in assay [3] of 79%.
`Cc1ncsc1-c1ccc(CNC(=O)[C@@H]2C[C@@H](O)CN2C(=O)[C@@H](NC(=O)COCCCCCOCCCCOCCCCOCCCCOCCCCCOc2ccc(Nc3ncc(Br)c(NCCCN(C)C(=O)C4CCC4)n3)cc2)C(C)(C)C)cc1` yielded a DC50 in assay [1] of 292 nM. In addition, the Emax in assay [3] was 76%.
On the same counts, the results for `Cc1ncsc1-c1ccc(CNC(=O)[C@@H]2C[C@@H](O)CN2C(=O)[C@@H](NC(=O)COCCOCCCCOCCCCOCCOc2ccc(Nc3ncc(Br)c(NCCCN(C)C(=O)C4CCC4)n3)cc2)C(C)(C)C)cc1` are 6 nM and 96%.
Take `Cc1ncsc1-c1ccc(CNC(=O)[C@@H]2C[C@@H](O)CN2C(=O)[C@@H](NC(=O)COCCCOCCCCOCCCOc2ccc(Nc3ncc(I)c(NCCCN(C)C(=O)C4CCC4)n3)cc2)C(C)(C)C)cc1`: in assay [1], the DC50 worked out at 3 nM. Further, the affinity in assay [4], expressed as Kd, was 4 nM. In assay [3], this compound returned an Emax of 96%.
Take `Cc1ncsc1-c1ccc(CNC(=O)[C@@H]2C[C@@H](O)CN2C(=O)[C@@H](NC(=O)COCCCOCCCCOCCCOc2ccc(Nc3ncc(Br)c(NCCCN(C)C(=O)C4CCC4)n3)cc2)C(C)C)cc1`: the DC50 in assay [1] is 44 nM. In assay [2], this compound registered an IC50 of 5500 nM. The Emax in assay [3] was determined as 88%.
In the case of `Cc1ncsc1-c1ccc(CNC(=O)[C@@H]2C[C@@H](O)CN2C(=O)[C@@H](NC(=O)COCCOCCOCCOCCOCCOCCOc2ccc(Nc3ncc(Br)c(NCCCN(C)C(=O)C4CCC4)n3)cc2)C(C)(C)C)cc1`, in assay [1], the DC50 was found to be 34 nM. Also, in assay [3], the Emax was 96%.
As for `C=Cc1cnc(Nc2ccc(OCCCOCCCCOCCCOCC(=O)N[C@H](C(=O)N3C[C@H](O)C[C@H]3C(=O)NCc3ccc(-c4scnc4C)cc3)C(C)(C)C)cc2)nc1NCCCN(C)C(=O)C1CCC1`, in assay [1], half-maximal degradation (DC50) was put at 48 nM. Moreover, in assay [4], the Kd was determined as 130 nM. The compound further registered an Emax in assay [3] of 96%.
As to `Cc1ncsc1-c1ccc(CNC(=O)[C@@H]2C[C@@H](O)CN2C(=O)[C@@H](NC(=O)COCCOCCOCCOc2ccc(Nc3ncc(Br)c(NCCCN(C)C(=O)C4CCC4)n3)cc2)C(C)(C)C)cc1`, the DC50 in assay [1] was above 1000 nM.
Compound `Cc1ncsc1-c1ccc(CNC(=O)[C@@H]2C[C@@H](O)CN2C(=O)[C@@H](NC(=O)COCCOCCCCOCCCCOCCOCCOc2ccc(Nc3ncc(Br)c(NCCCN(C)C(=O)C4CCC4)n3)cc2)C(C)(C)C)cc1` came in with a DC50 in assay [1] of 3 nM. The same compound returned an Emax in assay [3] of 96%.
Consider `Cc1ncsc1-c1ccc(CNC(=O)[C@@H]2C[C@@H](O)CN2C(=O)[C@@H](NC(=O)COCCOCCOc2ccc(Nc3ncc(Br)c(NCCCN(C)C(=O)C4CCC4)n3)cc2)C(C)(C)C)cc1`, for which, in assay [1], the DC50 is above 1000 nM.
Regarding `Cc1ncsc1-c1ccc(CNC(=O)[C@@H]2C[C@@H](O)CN2C(=O)[C@@H](NC(=O)COCCCCOc2ccc(Nc3ncc(Br)c(NCCCN(C)C(=O)C4CCC4)n3)cc2)C(C)(C)C)cc1`, in assay [1], the DC50 was above 1000 nM.
On to `Cc1ncsc1-c1ccc(CNC(=O)[C@@H]2C[C@@H](O)CN2C(=O)[C@H](C)NC(=O)COCCCOCCCCOCCCOc2ccc(Nc3ncc(Br)c(NCCCN(C)C(=O)C4CCC4)n3)cc2)cc1`, for which the DC50 in assay [1] is above 1000 nM. Also, it took 25000 nM to reach half-maximal inhibition in assay [2] (IC50). Moreover, in assay [3], the Emax amounted to 34%.
For `Cc1cnc(Nc2ccc(OCCCOCCCCOCCCOCC(=O)N[C@H](C(=O)N3C[C@H](O)C[C@H]3C(=O)NCc3ccc(-c4scnc4C)cc3)C(C)(C)C)cc2)nc1NCCCN(C)C(=O)C1CCC1`, the DC50 in assay [1] is 92 nM. The same compound yielded a Kd in assay [4] of 270 nM. This compound displayed an Emax in assay [3] of 89%.
Consider `Cc1ncsc1-c1ccc(CNC(=O)[C@@H]2C[C@@H](O)CN2C(=O)[C@@H](NC(=O)COCCCOCCCCOCCCOc2ccc(Nc3nccc(NCCCN(C)C(=O)C4CCC4)n3)cc2)C(C)(C)C)cc1`, for which the DC50 in assay [1] was above 1000 nM. This compound also came in with a Kd in assay [4] of 725 nM.
Consider `Cc1ncsc1-c1ccc(CNC(=O)[C@@H]2C[C@@H](O)CN2C(=O)[C@@H](NC(=O)COCCCOCCCCOCCCOc2ccc(Nc3ncc(C(F)(F)F)c(NCCCN(C)C(=O)C4CCC4)n3)cc2)C(C)(C)C)cc1`, for which the DC50 in assay [1] turned out to be 29 nM. For the same compound, the Kd in assay [4] worked out at 13 nM. In assay [3], this compound displayed an Emax of 96%.
The matching figures for `CCc1cnc(Nc2ccc(OCCCOCCCCOCCCOCC(=O)N[C@H](C(=O)N3C[C@H](O)C[C@H]3C(=O)NCc3ccc(-c4scnc4C)cc3)C(C)(C)C)cc2)nc1NCCCN(C)C(=O)C1CCC1`: 121 nM, 275 nM and 77%.
The matching figures for `Cc1ncsc1-c1ccc(CNC(=O)[C@@H]2C[C@@H](O)CN2C(=O)[C@@H](NC(=O)COCCCOCCCCOCCCOc2ccc(Nc3ncc(F)c(NCCCN(C)C(=O)C4CCC4)n3)cc2)C(C)(C)C)cc1`: 282 nM, 104 nM and 74%.
On the same counts, the results for `Cc1ncsc1-c1ccc(CNC(=O)[C@@H]2C[C@@H](O)CN2C(=O)[C@@H](NC(=O)COCCCOCCCCOCCCOc2ccc(Nc3ncc(Cl)c(NCCCN(C)C(=O)C4CCC4)n3)cc2)C(C)(C)C)cc1` are 10 nM, 10.4 nM and 96%.
Compound `Cc1ncsc1-c1ccc(CNC(=O)[C@@H]2C[C@@H](O)CN2C(=O)[C@@H](NC(=O)COCCOCCOCCOCCOCCOc2ccc(Nc3ncc(Br)c(NCCCN(C)C(=O)C4CCC4)n3)cc2)C(C)(C)C)cc1` registered a DC50 in assay [1] of 29 nM. Further, the Emax in assay [3] turned out to be 96%.
The matching figures for `Cc1ncsc1-c1ccc(CNC(=O)[C@@H]2C[C@@H](O)CN2C(=O)[C@@H](NC(=O)CCCCCOCCCCOCCCCOc2ccc(Nc3ncc(Br)c(NCCCN(C)C(=O)C4CCC4)n3)cc2)C(C)(C)C)cc1`: 95 nM and 90%.
On the same counts, the results for `Cc1ncsc1-c1ccc(CNC(=O)[C@@H]2C[C@@H](O)CN2C(=O)[C@@H](NC(=O)CCOCCCOCCCOCCCOCCCOc2ccc(Nc3ncc(Br)c(NCCCN(C)C(=O)C4CCC4)n3)cc2)C(C)(C)C)cc1` are 25 nM and 96%.
In the case of `Cc1ncsc1-c1ccc(CNC(=O)[C@@H]2C[C@@H](O)CN2C(=O)[C@@H](NC(=O)COCCOCCOCCOCCOc2ccc(Nc3ncc(Br)c(NCCCN(C)C(=O)C4CCC4)n3)cc2)C(C)(C)C)cc1`, in assay [1], the DC50 was 103 nM. The compound further registered an Emax in assay [3] of 92%.
For the compound `Cc1ncsc1-c1ccc(CNC(=O)[C@@H]2C[C@@H](O)CN2C(=O)[C@@H](NC(=O)COCCCOCCCOc2ccc(Nc3ncc(Br)c(NCCCN(C)C(=O)C4CCC4)n3)cc2)C(C)(C)C)cc1`, the DC50 in assay [1] was above 1000 nM.
In assay [1], `Cc1ncsc1-c1ccc(CNC(=O)[C@@H]2C[C@@H](O)CN2C(=O)[C@@H](NC(=O)COCCOCCOCCCCOc2ccc(Nc3ncc(Br)c(NCCCN(C)C(=O)C4CCC4)n3)cc2)C(C)(C)C)cc1` yielded a DC50 of 71 nM. Also, the Emax in assay [3] amounted to 86%.
With `Cc1ncsc1-c1ccc(CNC(=O)[C@@H]2C[C@@H](O)CN2C(=O)[C@@H](NC(=O)COCCCOCCCCOCCCOc2ccc(Nc3ncc(C4CC4)c(NCCCN(C)C(=O)C4CCC4)n3)cc2)C(C)(C)C)cc1`, the DC50 in assay [1] was found to be 65 nM. For the same compound, in assay [4], binding was put at a Kd of 245 nM. Besides, the Emax in assay [3] worked out at 96%.
On the same counts, the results for `Cc1ncsc1-c1ccc(CNC(=O)[C@@H]2C[C@@H](O)CN2C(=O)[C@@H](NC(=O)COCCCOCCCCOCCCOc2ccc(Nc3ncc(C4CCC4)c(NCCCN(C)C(=O)C4CCC4)n3)cc2)C(C)(C)C)cc1` are 544 nM, 1040 nM and 70%.
